As a reminder, the IC50 is the midpoint of a concentration-inhibition curve.

From article PMC3711074 (Chemistry & biology, 2013) come the findings set out here.

One test has as its target UBC9 (SUMO E2 enzyme) (Homo sapiens, UniProt P63279). Nature of the test: reconstituted sumoylation cascade, electrophoretic mobility shift IC50. It counts as biochemical. The essentials:
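Reconstituted cascade in 50 mM Tris pH 9.0 with 5 mM MgCl2 and 1 mM DTT. Contains SUMO E1 0.1 µM, His-tagged SUMO-1 1.4 µM, UBC9 0.25 µM and a 5-FAM-labelled peptide substrate at 1.0 µM. Started with ATP (final 2 mM), run with test compound at varying concentrations for 90 min at room temperature, then EDTA-quenched. Conversion read by microfluidic mobility shift. IC50 from the mean of three replicates.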
Background: Mobility shift assays separate free from complexed probe on a gel.

Test [1] deals with T1, SUMO-activating enzyme 1/2 (SAE 1/2, SUMO E1) (Homo sapiens, UniProt Q9UBT2).
T1 sequence (Q9UBT2 1-640): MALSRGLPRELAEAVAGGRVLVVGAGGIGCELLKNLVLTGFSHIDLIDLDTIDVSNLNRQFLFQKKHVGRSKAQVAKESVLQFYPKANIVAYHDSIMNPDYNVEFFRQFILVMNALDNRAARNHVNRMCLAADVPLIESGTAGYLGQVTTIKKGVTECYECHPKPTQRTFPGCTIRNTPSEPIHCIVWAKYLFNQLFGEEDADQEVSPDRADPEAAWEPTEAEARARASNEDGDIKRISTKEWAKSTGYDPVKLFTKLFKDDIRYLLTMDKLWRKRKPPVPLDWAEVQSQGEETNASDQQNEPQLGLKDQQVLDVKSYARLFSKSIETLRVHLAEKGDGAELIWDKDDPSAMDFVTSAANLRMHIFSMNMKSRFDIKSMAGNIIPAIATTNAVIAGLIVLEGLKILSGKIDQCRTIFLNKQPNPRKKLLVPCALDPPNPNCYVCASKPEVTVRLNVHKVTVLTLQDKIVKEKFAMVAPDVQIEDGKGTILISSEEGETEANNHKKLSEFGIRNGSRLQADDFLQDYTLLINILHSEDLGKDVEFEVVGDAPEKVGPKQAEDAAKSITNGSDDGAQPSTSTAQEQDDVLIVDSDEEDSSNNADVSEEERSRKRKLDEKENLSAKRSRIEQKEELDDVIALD
T1 sequence (Q9UBE0 1-346 partner): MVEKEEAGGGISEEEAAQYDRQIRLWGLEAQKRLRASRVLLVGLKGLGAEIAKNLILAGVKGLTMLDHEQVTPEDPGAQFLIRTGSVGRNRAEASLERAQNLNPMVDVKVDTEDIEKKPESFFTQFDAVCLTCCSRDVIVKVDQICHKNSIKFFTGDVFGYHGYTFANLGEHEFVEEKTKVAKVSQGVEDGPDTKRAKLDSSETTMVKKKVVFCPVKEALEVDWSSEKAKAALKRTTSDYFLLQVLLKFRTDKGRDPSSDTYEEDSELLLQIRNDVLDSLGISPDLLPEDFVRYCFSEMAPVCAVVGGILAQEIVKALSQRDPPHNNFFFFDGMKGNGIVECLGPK
In words: E1-SUMO-1 thioester formation gel assay with fluorescent SUMO-1. In kind it is biochemical.

Chain of UBC9 (SUMO E2 enzyme) (P63279 2-158): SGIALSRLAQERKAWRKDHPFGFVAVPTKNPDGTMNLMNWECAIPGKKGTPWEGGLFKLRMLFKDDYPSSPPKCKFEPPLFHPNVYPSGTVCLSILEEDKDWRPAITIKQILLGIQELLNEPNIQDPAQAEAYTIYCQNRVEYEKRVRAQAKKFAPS
Chain of UBC9 (SUMO E2 enzyme) (P63165 2-97 partner): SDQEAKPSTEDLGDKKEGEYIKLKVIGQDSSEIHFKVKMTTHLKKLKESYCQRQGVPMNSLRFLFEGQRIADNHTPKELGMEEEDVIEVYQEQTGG

On to `O=c1cc(-c2ccc(O)c(O)c2O)oc2ccccc12` [2-D08, 2’,3’,4’-trihydroxyflavone], for which, on UBC9 (SUMO E2 enzyme), the half-maximal inhibitory concentration (IC50) was 6 ± 1.3 µM.

In the case of `CCCCCC/C=C\CCCCCCCc1cccc(O)c1C(=O)O` [ginkgolic acid], the midpoint of inhibition in test [1], the IC50, lay at 9.1 µM.
